{"source": "ChEMBL document CHEMBL4229410", "about": "“Facile construction of fused benzimidazole-isoquinolinones that induce cell-cycle arrest and apoptosis in colorectal cancer cells” (Bioorg Med Chem, 2018)", "key": {"Ephrin type-A receptor 2": {"biological_target": "Ephrin type-A receptor 2 (Homo sapiens, UniProt P29317)", "sequence (P29317 whole entry, the tested form may be a part)": "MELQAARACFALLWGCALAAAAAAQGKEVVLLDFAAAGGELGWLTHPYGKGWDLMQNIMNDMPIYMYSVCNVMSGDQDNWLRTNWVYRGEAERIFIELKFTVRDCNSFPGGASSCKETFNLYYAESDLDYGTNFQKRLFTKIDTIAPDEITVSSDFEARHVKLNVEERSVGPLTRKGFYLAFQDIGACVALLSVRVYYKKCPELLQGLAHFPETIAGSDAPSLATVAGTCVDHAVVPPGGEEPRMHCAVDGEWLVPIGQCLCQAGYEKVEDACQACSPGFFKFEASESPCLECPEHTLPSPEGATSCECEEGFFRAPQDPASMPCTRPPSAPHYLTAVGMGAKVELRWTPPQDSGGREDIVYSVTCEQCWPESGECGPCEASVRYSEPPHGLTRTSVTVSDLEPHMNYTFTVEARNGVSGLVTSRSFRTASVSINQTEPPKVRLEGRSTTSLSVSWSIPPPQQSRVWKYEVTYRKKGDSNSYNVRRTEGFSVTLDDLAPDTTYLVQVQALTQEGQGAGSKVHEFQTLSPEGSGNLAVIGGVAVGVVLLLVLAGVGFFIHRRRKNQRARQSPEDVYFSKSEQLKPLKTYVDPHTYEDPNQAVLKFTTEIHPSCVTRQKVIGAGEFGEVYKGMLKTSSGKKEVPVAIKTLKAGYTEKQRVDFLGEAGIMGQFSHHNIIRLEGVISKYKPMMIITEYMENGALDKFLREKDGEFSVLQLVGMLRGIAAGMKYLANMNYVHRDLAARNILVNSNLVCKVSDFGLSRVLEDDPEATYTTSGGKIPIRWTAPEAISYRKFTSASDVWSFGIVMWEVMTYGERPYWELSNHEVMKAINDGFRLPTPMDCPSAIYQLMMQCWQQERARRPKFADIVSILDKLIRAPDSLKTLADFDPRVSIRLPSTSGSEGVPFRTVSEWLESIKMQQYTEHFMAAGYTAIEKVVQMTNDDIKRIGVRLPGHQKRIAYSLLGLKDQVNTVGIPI", "assay": "Binding affinity to human EPHA2 (T593 to V891 residues) expressed in bacterial expression system by KINOMEscan assay"}, "HT-29 [1]": {"tested_on": "HT-29", "assay": "Inhibition of PI3K in human HT-29 cells assessed as reduction in AKT phosphorylation at T308 residue up to 75 uM after 48 hrs by Western blot analysis", "format": "cell-based"}, "[2]": {"biological_target": "NUAK family SNF1-like kinase 2 (Homo sapiens) (UniProt Q9H093)", "assay": "Inhibition of human SNARK (P22 to A333 residues) expressed in mammalian expression system assessed as residual activity at 5 uM by KINOMEscan assay relative to control"}, "HT-29 [3]": {"tested_on": "HT-29", "assay": "Antiproliferative activity against human HT-29 cells after 48 hrs by BrdU/DAPI staining based immunofluorescence assay", "format": "functional, cell-based", "in_short": "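Cells seeded at 20,000 per well after reaching 80% confluence; exposed 48 h to 0, 25, 50, 75 μM, then 10 μM BrdU for 2 h. Paraformaldehyde fixation, 2 M HCl 30 min, 10% goat serum block, anti-BrdU primary overnight at 4 °C, secondary 120 min at room temperature, DAPI 300 nM. Fluorescence microscopy; percent BrdU-positive nuclei, mean ± SD of three independent experiments.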"}, "[4]": {"biological_target": "Phosphatidylinositol 4-phosphate 3-kinase C2 domain-containing subunit beta (Homo sapiens, UniProt O00750)", "assay": "Binding affinity to human PIK3C2B (M1 to L1634 residues) expressed in mammalian expression system by KINOMEscan assay"}, "[5]": {"biological_target": "Serine/threonine-protein kinase pim-2 (Homo sapiens, UniProt Q9P1W9)", "assay": "Inhibition of human PIM2 (M1 to E291 residues) expressed in bacterial expression system assessed as residual activity at 5 uM by KINOMEscan assay relative to control"}, "[6]": {"biological_target": "Mast/stem cell growth factor receptor Kit (Homo sapiens, UniProt P10721, D816V)", "assay": "Binding affinity to human KIT (I571 to D952 residues) D816V mutant expressed in bacterial expression system by KINOMEscan assay"}, "SW-620 [7]": {"tested_on": "SW-620", "assay": "Cell cycle arrest in human SW620 cells assessed as accumulation at S-phase at 25 uM after 48 hrs by propidium iodide staining based flow cytometry (reference value: 43.72%)", "format": "functional"}, "TGF-beta receptor type-1": {"biological_target": "TGF-beta receptor type-1 (Homo sapiens, UniProt P36897)", "sequence (P36897 whole entry, the tested form may be a part)": "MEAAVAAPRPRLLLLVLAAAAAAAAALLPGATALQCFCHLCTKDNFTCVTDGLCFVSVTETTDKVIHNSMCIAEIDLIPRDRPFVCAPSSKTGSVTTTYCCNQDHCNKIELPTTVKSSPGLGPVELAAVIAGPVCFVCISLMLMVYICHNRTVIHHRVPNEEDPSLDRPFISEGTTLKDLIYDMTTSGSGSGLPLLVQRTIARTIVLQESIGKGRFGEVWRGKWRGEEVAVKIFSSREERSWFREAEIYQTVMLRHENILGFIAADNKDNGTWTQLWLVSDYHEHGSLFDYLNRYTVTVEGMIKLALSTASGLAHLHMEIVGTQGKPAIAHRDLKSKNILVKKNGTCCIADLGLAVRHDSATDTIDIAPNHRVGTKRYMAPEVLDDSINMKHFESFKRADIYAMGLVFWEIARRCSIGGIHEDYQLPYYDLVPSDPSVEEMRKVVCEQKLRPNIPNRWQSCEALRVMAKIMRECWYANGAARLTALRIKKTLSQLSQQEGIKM", "assay": "Binding affinity to human TGFBR1 (D179 to M503 residues) expressed in bacterial expression system by KINOMEscan assay"}, "SW-620 [8]": {"tested_on": "SW-620", "assay": "Induction of apoptosis in human SW620 cells assessed as necrotic cells at 50 uM after 48 hrs by Annexin-V-FITC/propidium iodide staining based flow cytometry (reference value: 0.9%)", "format": "functional"}, "[9]": {"biological_target": "Receptor tyrosine-protein kinase erbB-2 (Homo sapiens, UniProt P04626)", "assay": "Binding affinity to human ERBB2 (K646 to V1225 residues) expressed in mammalian expression system by KINOMEscan assay"}, "[10]": {"biological_target": "Serine/threonine-protein kinase PLK3 (Homo sapiens, UniProt Q9H4B4)", "sequence (Q9H4B4 whole entry, the tested form may be a part)": "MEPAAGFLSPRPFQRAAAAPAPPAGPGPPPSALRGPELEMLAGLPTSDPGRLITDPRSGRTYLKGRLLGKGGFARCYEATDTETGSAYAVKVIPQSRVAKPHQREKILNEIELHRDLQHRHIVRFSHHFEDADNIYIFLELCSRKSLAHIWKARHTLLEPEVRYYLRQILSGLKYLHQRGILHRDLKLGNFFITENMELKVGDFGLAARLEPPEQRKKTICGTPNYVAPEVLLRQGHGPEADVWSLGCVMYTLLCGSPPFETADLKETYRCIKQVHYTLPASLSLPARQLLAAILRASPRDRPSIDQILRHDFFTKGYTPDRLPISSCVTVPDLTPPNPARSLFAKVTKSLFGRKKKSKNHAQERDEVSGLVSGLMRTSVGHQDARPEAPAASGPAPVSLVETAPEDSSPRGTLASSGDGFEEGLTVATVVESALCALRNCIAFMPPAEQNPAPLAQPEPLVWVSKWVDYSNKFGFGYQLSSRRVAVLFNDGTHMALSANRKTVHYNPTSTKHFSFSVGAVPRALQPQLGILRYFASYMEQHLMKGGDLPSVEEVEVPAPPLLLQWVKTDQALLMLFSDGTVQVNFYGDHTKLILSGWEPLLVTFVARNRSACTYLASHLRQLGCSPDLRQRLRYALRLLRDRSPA", "assay": "Binding affinity to partial length human PLK3 (A42 to L334 residues) expressed in mammalian expression system by KINOMEscan assay"}, "[11]": {"biological_target": "Receptor tyrosine-protein kinase erbB-4 (Homo sapiens, UniProt Q15303)", "sequence (Q15303 whole entry, the tested form may be a part)": "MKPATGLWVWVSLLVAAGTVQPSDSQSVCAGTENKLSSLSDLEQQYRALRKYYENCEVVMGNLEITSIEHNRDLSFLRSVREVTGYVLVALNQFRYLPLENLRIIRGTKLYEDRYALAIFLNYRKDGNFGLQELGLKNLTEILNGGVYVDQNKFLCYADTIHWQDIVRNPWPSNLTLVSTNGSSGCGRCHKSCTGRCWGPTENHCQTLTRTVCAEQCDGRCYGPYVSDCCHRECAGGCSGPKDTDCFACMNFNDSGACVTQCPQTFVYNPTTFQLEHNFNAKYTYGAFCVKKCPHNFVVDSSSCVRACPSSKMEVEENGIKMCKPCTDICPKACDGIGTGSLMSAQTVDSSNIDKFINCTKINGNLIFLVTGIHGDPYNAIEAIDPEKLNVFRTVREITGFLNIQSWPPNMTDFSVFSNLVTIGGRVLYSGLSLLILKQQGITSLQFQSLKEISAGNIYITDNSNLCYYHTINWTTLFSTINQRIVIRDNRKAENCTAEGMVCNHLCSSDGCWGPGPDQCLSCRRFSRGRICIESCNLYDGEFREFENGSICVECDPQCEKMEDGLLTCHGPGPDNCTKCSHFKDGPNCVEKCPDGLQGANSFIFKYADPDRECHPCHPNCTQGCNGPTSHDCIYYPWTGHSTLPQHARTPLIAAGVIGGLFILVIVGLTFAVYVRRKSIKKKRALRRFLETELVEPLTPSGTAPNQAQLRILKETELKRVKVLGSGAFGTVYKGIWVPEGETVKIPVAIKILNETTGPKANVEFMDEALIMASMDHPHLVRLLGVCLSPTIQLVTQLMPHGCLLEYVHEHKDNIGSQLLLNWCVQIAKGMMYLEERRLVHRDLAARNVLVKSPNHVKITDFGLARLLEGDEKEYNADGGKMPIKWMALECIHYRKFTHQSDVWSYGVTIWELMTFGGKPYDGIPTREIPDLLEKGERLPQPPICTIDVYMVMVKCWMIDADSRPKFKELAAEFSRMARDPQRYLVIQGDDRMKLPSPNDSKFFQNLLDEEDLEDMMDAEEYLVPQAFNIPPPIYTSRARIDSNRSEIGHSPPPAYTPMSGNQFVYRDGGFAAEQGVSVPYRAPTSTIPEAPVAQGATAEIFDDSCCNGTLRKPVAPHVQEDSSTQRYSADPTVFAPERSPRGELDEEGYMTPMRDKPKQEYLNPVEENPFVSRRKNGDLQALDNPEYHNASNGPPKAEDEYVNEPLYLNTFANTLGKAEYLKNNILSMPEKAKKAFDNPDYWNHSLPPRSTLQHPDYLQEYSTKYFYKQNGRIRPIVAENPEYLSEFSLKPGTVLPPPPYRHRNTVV", "assay": "Inhibition of human ERBB4 (L690 to K994 residues) expressed in bacterial expression system assessed as residual activity at 5 uM by KINOMEscan assay relative to control"}, "HT-29 [12]": {"tested_on": "HT-29", "assay": "Inhibition of colony formation in human HT-29 cells assessed as reduction in number of colonies at 25 to 75 uM treated for 48 hrs followed by compound washout and measured after 14 hrs by crystal violet staining based assay", "format": "functional, cell-based"}, "SW-620 [13]": {"tested_on": "SW-620", "assay": "Induction of apoptosis in human SW620 cells assessed as early apoptotic cells at 50 uM after 48 hrs by Annexin-V-FITC/propidium iodide staining based flow cytometry (reference value: 0.4%)", "format": "functional"}, "SW-620 [14]": {"tested_on": "SW-620", "assay": "Effect on total mTOR expression in human SW620 cells up to 75 uM after 48 hrs by Western blot analysis", "format": "ADME, cell-based", "conditions": "sw-620, 48 h", "in_short": "(§1)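 HT29 or SW620 cells were treated at 0, 25, 50 and 75 μM for 48 h and lysed in RIPA with protease and phosphatase inhibitors. Protein was quantified by BCA. 50 μg lysate was run on 8–15% SDS-PAGE and transferred to PVDF. Blocking was 5% BSA/TBST for 2 h; primary antibodies were applied overnight at 4 °C, then HRP secondary 1 h at room temperature.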"}, "Activin receptor type-1B": {"biological_target": "Activin receptor type-1B (Homo sapiens, UniProt P36896)", "sequence (P36896 whole entry, the tested form may be a part)": "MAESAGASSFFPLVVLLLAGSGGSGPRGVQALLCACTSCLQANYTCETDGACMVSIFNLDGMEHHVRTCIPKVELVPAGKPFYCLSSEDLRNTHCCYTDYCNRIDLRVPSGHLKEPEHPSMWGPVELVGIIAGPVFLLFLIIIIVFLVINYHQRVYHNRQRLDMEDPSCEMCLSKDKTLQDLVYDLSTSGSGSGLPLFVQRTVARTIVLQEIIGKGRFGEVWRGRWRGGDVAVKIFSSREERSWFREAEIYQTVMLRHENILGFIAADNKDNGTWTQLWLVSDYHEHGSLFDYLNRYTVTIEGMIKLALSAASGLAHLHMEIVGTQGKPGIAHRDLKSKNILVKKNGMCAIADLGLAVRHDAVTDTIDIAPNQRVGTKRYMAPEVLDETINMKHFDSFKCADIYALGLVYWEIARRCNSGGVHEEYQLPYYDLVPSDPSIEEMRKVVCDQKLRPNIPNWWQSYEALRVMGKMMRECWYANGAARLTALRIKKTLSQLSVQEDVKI", "assay": "Binding affinity to human ACVR1B (S187 to I505 residues) expressed in bacterial expression system by KINOMEscan assay"}, "SW-620 [15]": {"tested_on": "SW-620", "assay": "Upregulation of p21 expression in human SW620 cells after 48 hrs by Western blot analysis", "format": "functional, cell-based"}, "HT-29 [16]": {"tested_on": "HT-29", "assay": "Induction of apoptosis in human HT-29 cells assessed as reduction in MCL1 expression after 48 hrs by Western blot analysis", "format": "functional, cell-based", "in_short": "as §1"}, "SW-620 [17]": {"tested_on": "SW-620", "assay": "Induction of apoptosis in human SW620 cells assessed as necrotic cells at 75 uM after 48 hrs by Annexin-V-FITC/propidium iodide staining based flow cytometry (reference value: 0.9%)", "format": "functional"}, "SW-620 [18]": {"tested_on": "SW-620", "assay": "Cell cycle arrest in human SW620 cells assessed as accumulation at G2-phase at 25 uM after 48 hrs by propidium iodide staining based flow cytometry (reference value: 14.08%)", "format": "functional"}, "HT-29 [19]": {"tested_on": "HT-29", "assay": "Induction of apoptosis in human HT-29 cells assessed as increase in apoptotic bodies after 48 hrs by Hoechst 33342 staining based fluorescence microscopic analysis", "format": "functional, cell-based", "in_short": "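HT29 cells in 24-well plates were treated at 0, 25, 50 or 75 μM for 48 h and fixed 20 min in 4% paraformaldehyde. After Hoechst 33342 staining for 15 min at 37 °C, apoptotic bodies and chromatin condensation were scored by fluorescence microscopy.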"}, "[20]": {"biological_target": "Non-receptor tyrosine-protein kinase TYK2 (Homo sapiens, UniProt P29597)", "assay": "Inhibition of human TYK2 JH1 catalytic domain (V877 to C1187 residues) expressed in mammalian expression system assessed as residual activity at 5 uM by KINOMEscan assay relative to control"}, "[21]": {"biological_target": "Serine/threonine-protein kinase 32C (Homo sapiens, UniProt Q86UX6)", "assay": "Inhibition of human YANK3 (M68 to G486 residues) expressed in bacterial expression system assessed as residual activity at 5 uM by KINOMEscan assay relative to control"}, "[22]": {"biological_target": "Phosphatidylinositol 4,5-bisphosphate 3-kinase catalytic subunit alpha isoform (Homo sapiens, UniProt P42336)", "sequence (P42336 whole entry, the tested form may be a part, canonical isoform)": "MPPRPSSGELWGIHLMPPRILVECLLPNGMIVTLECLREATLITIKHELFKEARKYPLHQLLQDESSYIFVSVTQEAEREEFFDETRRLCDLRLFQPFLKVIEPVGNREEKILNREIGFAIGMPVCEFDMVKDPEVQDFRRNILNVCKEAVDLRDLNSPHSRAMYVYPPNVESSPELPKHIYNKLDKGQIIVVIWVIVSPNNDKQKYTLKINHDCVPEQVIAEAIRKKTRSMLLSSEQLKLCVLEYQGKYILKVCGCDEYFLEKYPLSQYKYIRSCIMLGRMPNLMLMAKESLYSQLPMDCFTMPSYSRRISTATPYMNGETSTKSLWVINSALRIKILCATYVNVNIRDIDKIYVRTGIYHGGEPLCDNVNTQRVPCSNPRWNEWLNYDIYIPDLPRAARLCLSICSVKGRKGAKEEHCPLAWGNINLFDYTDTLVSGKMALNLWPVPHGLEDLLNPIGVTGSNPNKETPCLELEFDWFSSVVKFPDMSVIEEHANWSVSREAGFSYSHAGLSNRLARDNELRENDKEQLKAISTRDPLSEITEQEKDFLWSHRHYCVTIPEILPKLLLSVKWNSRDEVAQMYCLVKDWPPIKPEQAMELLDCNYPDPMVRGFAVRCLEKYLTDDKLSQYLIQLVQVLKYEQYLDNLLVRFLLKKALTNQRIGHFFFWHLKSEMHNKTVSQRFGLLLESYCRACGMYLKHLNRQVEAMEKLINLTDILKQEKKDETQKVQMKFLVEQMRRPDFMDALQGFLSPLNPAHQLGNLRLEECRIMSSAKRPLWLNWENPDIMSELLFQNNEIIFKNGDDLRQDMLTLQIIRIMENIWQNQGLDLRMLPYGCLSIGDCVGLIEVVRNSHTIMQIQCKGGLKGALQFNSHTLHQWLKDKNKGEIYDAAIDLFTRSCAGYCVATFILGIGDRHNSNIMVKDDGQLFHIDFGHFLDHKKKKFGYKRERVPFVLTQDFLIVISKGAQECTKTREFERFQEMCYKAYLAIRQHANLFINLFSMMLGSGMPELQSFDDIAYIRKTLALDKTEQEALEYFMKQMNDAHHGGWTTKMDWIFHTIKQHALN", "assay": "Inhibition of human PIK3CA (R108 to N1068 residues) expressed in mammalian expression system assessed as residual activity at 5 uM by KINOMEscan assay relative to control"}, "[23]": {"biological_target": "Mitogen-activated protein kinase kinase kinase 9 (Homo sapiens, UniProt P80192)", "assay": "Binding affinity to human MLK1 (V88 to W426 residues) expressed in bacterial expression system by KINOMEscan assay"}, "[24]": {"biological_target": "Proto-oncogene tyrosine-protein kinase Src (Homo sapiens, UniProt P12931)", "assay": "Inhibition of human SRC (L240 to L536 residues) expressed in bacterial expression system assessed as residual activity at 5 uM by KINOMEscan assay relative to control"}}, "note": "pKd: −log10 of the molar value. Active and inactive are the calls of the source. The calls are words filed in the database; no cut-off is given here."}
{"smiles": "CC(C)CN(C(=O)c1cccnc1)c1c2ccccc2c(=O)n2c1[nH]c1ccccc12", "values": [{"measurement": "pKd", "setting": "Ephrin type-A receptor 2", "value": "≤ 5.30"}, {"measurement": "inhibition", "setting": "HT-29 [1]", "value": "Active"}, {"measurement": "Activity", "setting": "[2]", "value": 100, "unit": "%"}, {"measurement": "Activity", "setting": "HT-29 [3]", "value": "Dose-dependent effect"}, {"measurement": "pKd", "setting": "[4]", "value": "≤ 5.30"}, {"measurement": "Activity", "setting": "[5]", "value": 100, "unit": "%"}, {"measurement": "pKd", "setting": "[6]", "value": "≤ 5.30"}, {"measurement": "Activity", "setting": "SW-620 [7]", "value": 43.71, "unit": "%"}, {"measurement": "pKd", "setting": "TGF-beta receptor type-1", "value": "≤ 5.30"}, {"measurement": "Activity", "setting": "SW-620 [8]", "value": 5.5, "unit": "%"}, {"measurement": "pKd", "setting": "[9]", "value": "≤ 5.30"}, {"measurement": "pKd", "setting": "[10]", "value": "≤ 5.30"}, {"measurement": "Activity", "setting": "[11]", "value": 98, "unit": "%"}, {"measurement": "inhibition", "setting": "HT-29 [12]", "value": "Active"}, {"measurement": "Activity", "setting": "SW-620 [13]", "value": 0.6, "unit": "%"}, {"measurement": "Activity", "setting": "SW-620 [14]", "value": "Non-Toxic"}, {"measurement": "pKd", "setting": "Activin receptor type-1B", "value": "≤ 5.30"}, {"measurement": "Activity", "setting": "SW-620 [15]", "value": "Dose-dependent effect"}, {"measurement": "Activity", "setting": "HT-29 [16]", "value": "Dose-dependent effect"}, {"measurement": "Activity", "setting": "SW-620 [17]", "value": 3.5, "unit": "%"}, {"measurement": "Activity", "setting": "SW-620 [18]", "value": 14.72, "unit": "%"}, {"measurement": "Activity", "setting": "HT-29 [19]", "value": "Dose-dependent effect"}, {"measurement": "Activity", "setting": "[20]", "value": 73, "unit": "%"}, {"measurement": "Activity", "setting": "[21]", "value": 99, "unit": "%"}, {"measurement": "Activity", "setting": "[22]", "value": 100, "unit": "%"}, {"measurement": "pKd", "setting": "[23]", "value": "≤ 5.30"}, {"measurement": "Activity", "setting": "[24]", "value": 100, "unit": "%"}]}
